These results are taken from ChEMBL document CHEMBL3286279, “The synthesis and biological evaluation of new DNA-directed alkylating agents, phenyl N-mustard-4-anilinoquinoline conjugates containing a urea linker” (Eur J Med Chem, 2014).

Experiment [1] has as its system CCRF-CEM. The experiment is described as follows: Cytotoxicity against human CCRF-CEM cells after 72 hrs by AlamarBlue assay. The experiment is classed as functional, cell-based. Put shortly:
(§1)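 Growth inhibition read by alamarBlue. After reagent addition, plates were held 6 h at 37 °C and absorbance read at 570 and 600 nm. IC50 was derived from dose-response curves over 6 or 7 drug concentrations by the median-effect method. Values are mean and STDEV of three to six independent experiments.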
(In general: Alamar Blue is a resazurin reagent that responds to reducing activity.)

For experiment [2], the system named is CCRF-CEM. The experiment is described as follows: Cytotoxicity against human vinblastine-resistant CCRF-CEM cells after 72 hrs by AlamarBlue assay. The experiment is classed as functional, cell-based. Put shortly: as §1
In a further experiment the test system is PC-3. The experiment is described as follows: Cytotoxicity against human PC3 cells after 72 hrs by AlamarBlue assay. The experiment is classed as functional, cell-based. As to conditions: PC-3, 72 h. A digest of the protocol:
as §1

Experiment [3] in a line: Cytotoxicity against human H460 cells after 72 hrs by AlamarBlue assay. The experiment is classed as functional, cell-based. The following applies: NCI-H460, 72 h. A digest of the protocol:
as §1

Experiment [4] is described as follows: Cytotoxicity against human H1299 cells after 72 hrs by AlamarBlue assay. The experiment is classed as functional, cell-based. As to conditions: NCI-H1299, 72 h. Put shortly:
as §1

The test system of a further experiment is HCT-116. The experiment in a line: Cytotoxicity against human HCT116 cells after 72 hrs by AlamarBlue assay. The experiment is classed as functional, cell-based. The following applies: HCT-116, 72 h. Put shortly:
as §1

Experiment [5] concerns CCRF-CEM. The experiment is described as follows: Ratio of IC50 for human vinblastine-resistant CCRF-CEM cells to IC50 for human CCRF-CEM cells. The experiment is classed as functional. Put shortly:
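Ratio of alamarBlue IC50 values, determined in the CCRF-CEM/VBL vinblastine-resistant subline and in the parental CCRF-CEM line.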

Bounds are passed on as bounds.

What is called IC50 is the concentration at which inhibition is half-maximal. For the compound `Cc1cc(Nc2ccc(Br)cc2)c2cc(NC(=O)Nc3ccc(N(CCCl)CCCl)cc3)ccc2n1`, the IC50 in the experiment on CCRF-CEM [1] stood at 0.52 µM; in the experiment on CCRF-CEM [2], 9.53 µM; with PC-3, 1.75 µM; in experiment [3] it was 0.91 µM; in experiment [4], 1.35 µM; in the experiment on HCT-116, 0.8 µM. Besides, in the experiment with CCRF-CEM [5], the “Ratio IC50” value is given as 18.33.
As for `O=C(Nc1ccc(N(CCCl)CCCl)cc1)Nc1ccc2nc(-c3ccccc3)cc(Nc3ccc(F)c(Cl)c3)c2c1`, the half-maximal inhibitory concentration (IC50) with CCRF-CEM [1] came to 2.72 µM; in the experiment on CCRF-CEM [2] it was 7.07 µM; in the experiment with PC-3, 8.86 µM; in experiment [3], 7.81 µM; in experiment [4] it was 5.39 µM; in the experiment with HCT-116, 3.58 µM. In addition, the “Ratio IC50” value with CCRF-CEM [5] came to 2.59.
`COc1cccc(Nc2cc(-c3ccccc3)nc3ccc(NC(=O)Nc4ccc(N(CCCl)CCCl)cc4)cc23)c1`: the 50% inhibitory concentration (IC50) worked out at 0.79 µM in the experiment with CCRF-CEM [1]; 2.71 µM with CCRF-CEM [2]; 2.21 µM with PC-3; 1.89 µM in experiment [3]; 2.13 µM in experiment [4]; 1.35 µM in the experiment on HCT-116. Besides, the “Ratio IC50” value in the experiment with CCRF-CEM [5] was found to be 3.43.
With `C#Cc1cccc(Nc2cc(C)nc3ccc(NC(=O)Nc4ccc(N(CCCl)CCCl)cc4)cc23)c1`, the IC50 in the experiment on CCRF-CEM [1] is 0.47 µM; in the experiment with CCRF-CEM [2] it was 4.49 µM; with PC-3 it was 1.17 µM; in experiment [3], 0.7 µM; in experiment [4] it was 1.13 µM; in the experiment on HCT-116, 0.59 µM. In addition, the “Ratio IC50” value with CCRF-CEM [5] worked out at 9.55.
For `COc1cc(Nc2cc(C)nc3ccc(NC(=O)Nc4ccc(N(CCCl)CCCl)cc4)cc23)cc(OC)c1OC`, the IC50 in the experiment on CCRF-CEM [1] was 0.8 µM; in the experiment with CCRF-CEM [2] it was over 100 µM; in the experiment on PC-3 it was 3.46 µM; in experiment [3], 3.74 µM; in experiment [4] it was 2.54 µM; with HCT-116, 1.81 µM. For the same compound, in the experiment with CCRF-CEM [5], the “Ratio IC50” value is listed as over 125.
Turning to `Cc1cc(Nc2ccc(F)cc2)c2cc(NC(=O)Nc3ccc(N(CCCl)CCCl)cc3)ccc2n1`, the IC50 in the experiment on CCRF-CEM [1] worked out at 0.42 µM; with CCRF-CEM [2], 11 µM; with PC-3, 7.16 µM; in experiment [3], 1.01 µM; in experiment [4], 2.37 µM; with HCT-116, 1.06 µM. Moreover, the “Ratio IC50” value in the experiment on CCRF-CEM [5] came to 26.19.
For the compound `Cc1cc(Nc2cccc(C(F)(F)F)c2)c2cc(NC(=O)Nc3ccc(N(CCCl)CCCl)cc3)ccc2n1`, the concentration for half-maximal inhibition (IC50) with CCRF-CEM [1] was 0.59 µM; with CCRF-CEM [2] it was 5.96 µM; with PC-3, 1.42 µM; in experiment [3], 0.85 µM; in experiment [4], 1.48 µM; in the experiment on HCT-116, 0.62 µM. In addition, in the experiment on CCRF-CEM [5], the “Ratio IC50” value is given as 10.1.
For the compound `Cc1cc(Nc2ccc(F)c(Br)c2)c2cc(NC(=O)Nc3ccc(N(CCCl)CCCl)cc3)ccc2n1`, the IC50 in the experiment on CCRF-CEM [1] was 0.4 µM; in the experiment on CCRF-CEM [2], 10.2 µM; in the experiment on PC-3 it was 1.32 µM; in experiment [3] it was 0.82 µM; in experiment [4] it was 1.28 µM; in the experiment with HCT-116, 0.63 µM. Further, the “Ratio IC50” value with CCRF-CEM [5] stood at 25.45.
As to `Cc1cc(Nc2cccc(Cl)c2)c2cc(NC(=O)Nc3ccc(N(CCCl)CCCl)cc3)ccc2n1`, the IC50 was 0.59 µM with CCRF-CEM [1]; 7.56 µM in the experiment on CCRF-CEM [2]; 1.27 µM in the experiment with PC-3; 1.03 µM in experiment [3]; 0.88 µM in experiment [4]; 0.56 µM in the experiment on HCT-116. Also, the “Ratio IC50” value in the experiment with CCRF-CEM [5] turned out to be 12.81.
With `Cc1cccc(Nc2cc(-c3ccccc3)nc3ccc(NC(=O)Nc4ccc(N(CCCl)CCCl)cc4)cc23)c1`, the IC50 was 1.84 µM in the experiment on CCRF-CEM [1]; 4.15 µM with CCRF-CEM [2]; 1.23 µM in the experiment on PC-3; 2.09 µM in experiment [3]; 1.42 µM in experiment [4]; 1.8 µM in the experiment with HCT-116. Besides, the “Ratio IC50” value in the experiment with CCRF-CEM [5] is listed as 2.25.
Consider `CC[C@]1(O)C[C@@H]2CN(CCc3c([nH]c4ccccc34)[C@@](C(=O)OC)(c3cc4c(cc3OC)N(C)[C@H]3[C@@](O)(C(=O)OC)[C@H](OC(C)=O)[C@]5(CC)C=CCN6CC[C@]43[C@@H]65)C2)C1` [VINBLASTINE], for which the results for the concentration for half-maximal inhibition (IC50) in the experiment on CCRF-CEM [1] and in the experiment with CCRF-CEM [2] were 0.0029 µM and 0.87 µM, respectively. Also, the “Ratio IC50” value in the experiment on CCRF-CEM [5] turned out to be 300.
